Source: ChEMBL document CHEMBL4145444, “Investigating the structure-activity relationships of N'-[(5-nitrofuran-2-yl) methylene] substituted hydrazides against Trypanosoma cruzi to design novel active compounds” (Eur J Med Chem, 2018)

Tested on: Trypanosoma cruzi
Experiment: Antitrypanosomal activity against Trypanosoma cruzi Colombiana Tc1 epimastigotes measured after 72 hrs
Assay type: functional, organism-based
Details: not given
How it was run: (§1)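 Exponentially growing epimastigotes (1.0*10^7 parasites/mL) cultured in LIT-FCS medium with compound from 0.4 to 300.0 µM, added from DMSO stock (DMSO ≤1.0%), 72 h at 28 °C. Viable parasites read by absorbance at 562 nm. PGI computed against untreated culture after subtracting compound/medium blanks. IC50 from sigmoid dose-response fit using at least six concentrations. Triplicates, at least two independent experiments.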

| SMILES | log1/IC50 |
| --- | --- |
| O=C(N/N=C/c1ccc([N+](=O)[O-])o1)c1ccc(O)cc1 [NIFUROXAZIDE] | 3.73 |
| CN(C)c1ccc(C(=O)N/N=C/c2ccc([N+](=O)[O-])o2)cc1 | 4.07 |
| O=C(Cc1ccccc1)N/N=C/c1ccc([N+](=O)[O-])o1 | 5 |
| CC1CS(=O)(=O)CCN1/N=C/c1ccc([N+](=O)[O-])o1 (centres undefined) [NIFURTIMOX] | 5 |
| CCCCOc1ccc(C(=O)N/N=C/c2ccc([N+](=O)[O-])o2)cc1 | 5.54 |
| O=C(N/N=C/c1ccc([N+](=O)[O-])o1)c1ccc(-c2ccccc2)cc1 | 5.51 |
| O=C(N/N=C/c1ccc([N+](=O)[O-])o1)c1ccccc1Oc1ccccc1 | 5.24 |
| Cc1nnsc1C(=O)N/N=C/c1ccc([N+](=O)[O-])o1 | 4.85 |
| COc1ccc(C(=O)N/N=C/c2ccc([N+](=O)[O-])o2)cc1OC | 4.58 |

Same assay, conditions: Trypanosoma cruzi, Colombiana, 72 h

| SMILES | IC50 [µM] |
| --- | --- |
| O=C(N/N=C/c1ccc([N+](=O)[O-])o1)c1ccc(O)cc1 [NIFUROXAZIDE] | 188 |
| CN(C)c1ccc(C(=O)N/N=C/c2ccc([N+](=O)[O-])o2)cc1 | 85.5 |
| O=C(Cc1ccccc1)N/N=C/c1ccc([N+](=O)[O-])o1 | 10.1 |
| CC1CS(=O)(=O)CCN1/N=C/c1ccc([N+](=O)[O-])o1 (centres undefined) [NIFURTIMOX] | 9.93 |
| CCCCOc1ccc(C(=O)N/N=C/c2ccc([N+](=O)[O-])o2)cc1 | 2.86 |
| O=C(N/N=C/c1ccc([N+](=O)[O-])o1)c1ccc(-c2ccccc2)cc1 | 3.06 |
| O=C(N/N=C/c1ccc([N+](=O)[O-])o1)c1ccccc1Oc1ccccc1 | 5.79 |
| Cc1nnsc1C(=O)N/N=C/c1ccc([N+](=O)[O-])o1 | 14.2 |
| COc1ccc(C(=O)N/N=C/c2ccc([N+](=O)[O-])o2)cc1OC | 26.6 |

Tested on: not listed separately
Experiment: Selectivity index, ratio of CC50 for cytotoxicity against human U2OS cells to IC50 for Trypanosoma cruzi Y Tc2 amastigotes infected in human U2OS cells
Assay type: toxicity, cell-based
Details: read-out: Ratio CC50/IC50
How it was run: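 Ratio of U2OS CC50 to Y-strain amastigote IC50, both from the same 72 h Draq5-stained HCS assay in infected U2OS cells (2-fold series up to 200 μM, 1% DMSO).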

| SMILES | selectivity ratio |
| --- | --- |
| O=C(N/N=C/c1ccc([N+](=O)[O-])o1)c1ccc(O)cc1 [NIFUROXAZIDE] | 10.7 |
| CC1CS(=O)(=O)CCN1/N=C/c1ccc([N+](=O)[O-])o1 (centres undefined) [NIFURTIMOX] | 16.4 |
| CCCCOc1ccc(C(=O)N/N=C/c2ccc([N+](=O)[O-])o2)cc1 | 31.9 |
| O=C(N/N=C/c1ccc([N+](=O)[O-])o1)c1ccc(-c2ccccc2)cc1 | 154 |

Tested on: Trypanosoma cruzi
Experiment: Antitrypanosomal activity Trypanosoma cruzi Bug 2149 cl10 Tc5 epimastigotes measured after 72 hrs
Assay type: functional, organism-based
Details: not given
How it was run: as §1, with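 “°C.” for “°C. Viable parasites read by absorbance at 562 nm.”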

| SMILES | log1/IC50 |
| --- | --- |
| O=C(N/N=C/c1ccc([N+](=O)[O-])o1)c1ccc(O)cc1 [NIFUROXAZIDE] | 3.52 |
| CC1CS(=O)(=O)CCN1/N=C/c1ccc([N+](=O)[O-])o1 (centres undefined) [NIFURTIMOX] | 5.14 |
| CCCCOc1ccc(C(=O)N/N=C/c2ccc([N+](=O)[O-])o2)cc1 | 5.37 |
| O=C(N/N=C/c1ccc([N+](=O)[O-])o1)c1ccc(-c2ccccc2)cc1 | 5.74 |
| Cc1nnsc1C(=O)N/N=C/c1ccc([N+](=O)[O-])o1 | 4.73 |
| COc1ccc(C(=O)N/N=C/c2ccc([N+](=O)[O-])o2)cc1OC | 4.76 |

Same assay, conditions: Trypanosoma cruzi, Bug 2149 cl10, CL1-0, 72 h

| SMILES | IC50 [µM] |
| --- | --- |
| Cc1nnsc1C(=O)N/N=C/c1ccc([N+](=O)[O-])o1 | 18.7 |
| COc1ccc(C(=O)N/N=C/c2ccc([N+](=O)[O-])o2)cc1OC | 17.2 |

Tested on: Trypanosoma cruzi
Experiment: Antitrypanosomal activity against Trypanosoma cruzi Silvio X10 cl1 Tc1 epimastigotes measured after 72 hrs
Assay type: functional, organism-based
Details: not given
How it was run: as §1, with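 “°C.” for “°C. Viable parasites read by absorbance at 562 nm.”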

| SMILES | log1/IC50 |
| --- | --- |
| O=C(N/N=C/c1ccc([N+](=O)[O-])o1)c1ccc(O)cc1 [NIFUROXAZIDE] | 3.52 |
| CC1CS(=O)(=O)CCN1/N=C/c1ccc([N+](=O)[O-])o1 (centres undefined) [NIFURTIMOX] | 5.22 |
| CCCCOc1ccc(C(=O)N/N=C/c2ccc([N+](=O)[O-])o2)cc1 | 5.29 |
| O=C(N/N=C/c1ccc([N+](=O)[O-])o1)c1ccc(-c2ccccc2)cc1 | 5.71 |
| Cc1nnsc1C(=O)N/N=C/c1ccc([N+](=O)[O-])o1 | 4.47 |
| COc1ccc(C(=O)N/N=C/c2ccc([N+](=O)[O-])o2)cc1OC | 4.56 |

Same assay, conditions: Trypanosoma cruzi, Silvio X10 cl1, 72 h

| SMILES | IC50 [µM] |
| --- | --- |
| Cc1nnsc1C(=O)N/N=C/c1ccc([N+](=O)[O-])o1 | 34.1 |
| COc1ccc(C(=O)N/N=C/c2ccc([N+](=O)[O-])o2)cc1OC | 27.3 |

Tested on: Trypanosoma cruzi
Experiment: Antitrypanosomal activity Trypanosoma cruzi Y Tc2 epimastigotes measured after 72 hrs
Assay type: functional, organism-based
Details: not given
How it was run: as §1

| SMILES | log1/IC50 |
| --- | --- |
| CC1CS(=O)(=O)CCN1/N=C/c1ccc([N+](=O)[O-])o1 (centres undefined) [NIFURTIMOX] | 4.89 |
| Cc1nnsc1C(=O)N/N=C/c1ccc([N+](=O)[O-])o1 | 4.76 |

Next, values leading:

| log1/IC50 | SMILES |
| --- | --- |
| 3.52 | O=C(N/N=C/c1ccc([N+](=O)[O-])o1)c1ccc(O)cc1 [NIFUROXAZIDE] |
| 5.46 | CCCCOc1ccc(C(=O)N/N=C/c2ccc([N+](=O)[O-])o2)cc1 |
| 5.93 | O=C(N/N=C/c1ccc([N+](=O)[O-])o1)c1ccc(-c2ccccc2)cc1 |
| 4.85 | COc1ccc(C(=O)N/N=C/c2ccc([N+](=O)[O-])o2)cc1OC |

Same assay, conditions: Trypanosoma cruzi, Y, 72 h

| IC50 [µM] | SMILES |
| --- | --- |
| 17.3 | Cc1nnsc1C(=O)N/N=C/c1ccc([N+](=O)[O-])o1 |
| 14.2 | COc1ccc(C(=O)N/N=C/c2ccc([N+](=O)[O-])o2)cc1OC |

Tested on: Trypanosoma cruzi
Experiment: Antitrypanosomal activity against Trypanosoma cruzi Colombiana Tc1 trypamastigotes infected in monkey LLC-MK2 cells assessed as inhibition of parasite viability by measuring motility at 1 uM after 20 hrs by light microscopic method relative to control
Assay type: functional
Details: LLC-MK2, 20 h
How it was run: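 Colombiana trypomastigotes, centrifuged at 7,000 rpm at 4 °C, resuspended at 10^6/mL in DME with 2% FCS. Exposed to 1 μM compound, 0.5% DMSO final, 20 h at 37 °C, 5% CO2. Viability judged by motility under light microscope. Live parasites counted in a Neubauer chamber. % inhibition relative to drug-free control. Two independent experiments.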

| SMILES | inhibition at 1 µM [%] |
| --- | --- |
| CC1CS(=O)(=O)CCN1/N=C/c1ccc([N+](=O)[O-])o1 (centres undefined) [NIFURTIMOX] | 7.3 |

Tested on: not listed separately
Experiment: Cytotoxicity against human U2OS cells assessed as reduction in cell viability
Assay type: cell-based
Details: not given

| SMILES | CC50 [µM] |
| --- | --- |
| O=C(N/N=C/c1ccc([N+](=O)[O-])o1)c1ccc(O)cc1 [NIFUROXAZIDE] | 45.7 |
| CC1CS(=O)(=O)CCN1/N=C/c1ccc([N+](=O)[O-])o1 (centres undefined) [NIFURTIMOX] | 85.2 |
| CCCCOc1ccc(C(=O)N/N=C/c2ccc([N+](=O)[O-])o2)cc1 | 46.6 |
| O=C(N/N=C/c1ccc([N+](=O)[O-])o1)c1ccc(-c2ccccc2)cc1 | 109 |

Tested on: Trypanosoma cruzi
Experiment: Antitrypanosomal activity against Trypanosoma cruzi Y Tc2 amastigotes infected in human U2OS cells after 72 hrs by Draq5 staining based HCS analysis
Assay type: functional, organism-based
Details: not given
How it was run: (§2)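 U2OS cells (700/well, high-glucose DME, 10% FBS) seeded and incubated 24 h. Then infected with 2,800 Y-strain trypomastigotes harvested from LLC-MK2 cells. On day 3, 14-point 2-fold dilutions added, top 200 μM, 1% DMSO, 72 h. Fixed in 4% PFA, Draq5 stained, imaged at 20x. Infection ratio normalized to DMSO-mock infected and uninfected controls. IC50 by sigmoidal variable-slope fit. Doublets, duplicate experiments.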

| IC50 [µM] | SMILES |
| --- | --- |
| 4.26 | O=C(N/N=C/c1ccc([N+](=O)[O-])o1)c1ccc(O)cc1 [NIFUROXAZIDE] |
| 5.18 | CC1CS(=O)(=O)CCN1/N=C/c1ccc([N+](=O)[O-])o1 (centres undefined) [NIFURTIMOX] |
| 1.46 | CCCCOc1ccc(C(=O)N/N=C/c2ccc([N+](=O)[O-])o2)cc1 |
| 0.71 | O=C(N/N=C/c1ccc([N+](=O)[O-])o1)c1ccc(-c2ccccc2)cc1 |

Tested on: Trypanosoma cruzi
Experiment: Antitrypanosomal activity against Trypanosoma cruzi Y Tc2 amastigotes infected in human U2OS cells up to 200 uM after 72 hrs by Draq5 staining based HCS analysis relative to control
Assay type: functional
Details: not given
How it was run: as §2

| SMILES | Emax [%] |
| --- | --- |
| O=C(N/N=C/c1ccc([N+](=O)[O-])o1)c1ccc(O)cc1 [NIFUROXAZIDE] | 91.9 |
| CC1CS(=O)(=O)CCN1/N=C/c1ccc([N+](=O)[O-])o1 (centres undefined) [NIFURTIMOX] | 96.6 |
| CCCCOc1ccc(C(=O)N/N=C/c2ccc([N+](=O)[O-])o2)cc1 | 115 |
| O=C(N/N=C/c1ccc([N+](=O)[O-])o1)c1ccc(-c2ccccc2)cc1 | 97.8 |
